In ChEMBL document CHEMBL1817556, “Substituted lactam and cyclic azahemiacetals modulate Pseudomonas aeruginosa quorum sensing” (Bioorg Med Chem, 2011):
Values belong to the compound of their own block, whether it stands above or below them.

Tests used:
[1] = target: T1, Transcriptional activator protein LasR (Pseudomonas aeruginosa (strain ATCC 15692 / PAO1 / 1C / PRS 101 / LMG12228), UniProt P25084); assay: Inhibition of Pseudomonas aeruginosa LasR
T1 sequence (P25084 whole entry): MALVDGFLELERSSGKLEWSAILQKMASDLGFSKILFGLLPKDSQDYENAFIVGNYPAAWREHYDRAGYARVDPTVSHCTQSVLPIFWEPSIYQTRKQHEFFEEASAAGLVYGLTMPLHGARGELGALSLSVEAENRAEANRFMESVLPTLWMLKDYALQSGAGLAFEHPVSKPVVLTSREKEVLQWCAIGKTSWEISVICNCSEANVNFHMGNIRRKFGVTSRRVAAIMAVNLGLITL

[2] = target: 3-(3-hydroxydecanoyloxy)decanoate synthase (Pseudomonas aeruginosa (strain ATCC 15692 / PAO1 / 1C / PRS 101 / LMG12228)) (UniProt Q51559); assay: Modulation of Pseudomonas aeruginosa lacZ-fused rhlA expressed in Escherichia coli DH5alpha co-expressing Ptac-rhlR assessed as C4-AHL-induced effect at 0.87 mM after 4 hrs by beta-galactosidase assay relative to control
Procedure, shortened: (§1)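 E. coli DH5α carrying pECP61.5 (Ptac-rhlR, PrhlA-lacZ), grown overnight in LB with ampicillin 100 μg/ml and diluted to OD600 0.150. At OD600 1.0, 1 mM IPTG, 2 μM C4-HSL and compound or DMSO were added. Cultures were shaken 4 h at 37 °C, then β-galactosidase was read in Miller units. Activity is % of solvent sample, from triplicates per biological replicate, with at least two repeats.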

[3] = target: T2, Acyl-homoserine-lactone synthase (Pseudomonas aeruginosa (strain ATCC 15692 / PAO1 / 1C / PRS 101 / LMG12228)) (UniProt P33883); assay: Modulation of Pseudomonas aeruginosa lacZ-fused lasI expressed in Escherichia coli DH5alpha co-expressing pBAD-lasR assessed as 3-oxo-C12-AHL-induced effect at 0.58 mM after 3 hrs by beta-galactosidase assay relative to control
T2 sequence (whole entry): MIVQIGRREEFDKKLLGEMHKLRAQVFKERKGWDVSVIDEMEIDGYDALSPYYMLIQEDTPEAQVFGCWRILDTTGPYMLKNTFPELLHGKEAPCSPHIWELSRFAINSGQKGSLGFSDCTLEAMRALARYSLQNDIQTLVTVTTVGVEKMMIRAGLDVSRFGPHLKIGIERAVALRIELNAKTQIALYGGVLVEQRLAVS
Procedure, shortened: (§2)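 E. coli DH5α carrying pSC11 (PlasI-lacZ translational fusion) and pJN105L (PBAD-lasR) was grown overnight in LB with ampicillin (100 μg/ml) and gentamicin (15 μg/ml), then diluted to OD600 0.150. Arabinose (0.2% w/v), 3-oxo-C12-AHL (2 μM) and test compound or DMSO were added. Cultures were shaken 3 h at 37 °C. β-Galactosidase activity was read in Miller units and expressed as % of the solvent sample. Triplicates per biological replicate, repeated at least twice; paired two-tailed t-test.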

[4] = target: 3-(3-hydroxydecanoyloxy)decanoate synthase (Pseudomonas aeruginosa (strain ATCC 15692 / PAO1 / 1C / PRS 101 / LMG12228)) (UniProt Q51559); assay: Modulation of Pseudomonas aeruginosa lacZ-fused rhlA expressed in Escherichia coli DH5alpha co-expressing Ptac-rhlR assessed as C4-AHL-induced effect at 0.29 mM after 4 hrs by beta-galactosidase assay relative to control
Procedure, shortened: (§3)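 rhl reporter: E. coli DH5α carrying pECP61.5 (Ptac-rhlR, PrhlA-lacZ) was grown overnight in LB with ampicillin (100 μg/ml) only, then diluted to OD600 0.150. It was induced with 1 mM IPTG, and 2 μM C4-HSL plus compound or DMSO were added at OD600 1.0. Cultures were shaken 4 h at 37 °C. β-Galactosidase activity was read in Miller units as % of the solvent sample. Triplicates per biological replicate, at least two repeats; paired two-tailed t-test.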

[5] = target: T2, Acyl-homoserine-lactone synthase (Pseudomonas aeruginosa (strain ATCC 15692 / PAO1 / 1C / PRS 101 / LMG12228)); assay: Modulation of Pseudomonas aeruginosa lacZ-fused lasI expressed in Escherichia coli DH5alpha co-expressing pBAD-lasR assessed as 3-oxo-C12-AHL-induced effect at 0.29 mM after 3 hrs by beta-galactosidase assay relative to control; procedure, shortened: as §2
[6] = target: 3-(3-hydroxydecanoyloxy)decanoate synthase (Pseudomonas aeruginosa (strain ATCC 15692 / PAO1 / 1C / PRS 101 / LMG12228)) (UniProt Q51559); assay: Modulation of Pseudomonas aeruginosa lacZ-fused rhlA expressed in Escherichia coli DH5alpha co-expressing Ptac-rhlR assessed as C4-AHL-induced effect at 0.58 mM after 4 hrs by beta-galactosidase assay relative to control; procedure, shortened: as §1
[7] = target: T2, Acyl-homoserine-lactone synthase (Pseudomonas aeruginosa (strain ATCC 15692 / PAO1 / 1C / PRS 101 / LMG12228)); assay: Modulation of Pseudomonas aeruginosa lacZ-fused lasI expressed in Escherichia coli DH5alpha co-expressing pBAD-lasR assessed as 3-oxo-C12-AHL-induced effect at 0.87 mM after 3 hrs by beta-galactosidase assay relative to control; procedure, shortened: as §2
[8] = target: T2, Acyl-homoserine-lactone synthase (Pseudomonas aeruginosa (strain ATCC 15692 / PAO1 / 1C / PRS 101 / LMG12228)); assay: Modulation of Pseudomonas aeruginosa lacZ-fused lasI expressed in Escherichia coli DH5alpha co-expressing pBAD-lasR assessed as 3-oxo-C12-AHL-induced effect at 1.16 mM after 3 hrs by beta-galactosidase assay relative to control; procedure, shortened: as §2
[9] = target: 3-(3-hydroxydecanoyloxy)decanoate synthase (Pseudomonas aeruginosa (strain ATCC 15692 / PAO1 / 1C / PRS 101 / LMG12228)) (UniProt Q51559); assay: Modulation of Pseudomonas aeruginosa lacZ-fused rhlA expressed in Escherichia coli DH5alpha co-expressing Ptac-rhlR assessed as C4-AHL-induced effect at 1.16 mM after 4 hrs by beta-galactosidase assay relative to control; procedure, shortened: as §1
[10] = target: T2, Acyl-homoserine-lactone synthase (Pseudomonas aeruginosa (strain ATCC 15692 / PAO1 / 1C / PRS 101 / LMG12228)); assay: Modulation of Pseudomonas aeruginosa lacZ-fused lasI expressed in Escherichia coli DH5alpha co-expressing pBAD-lasR assessed as 3-oxo-C12-AHL-induced effect at 0.34 mM after 3 hrs by beta-galactosidase assay relative to control; procedure, shortened: as §2
[11] = target: 3-(3-hydroxydecanoyloxy)decanoate synthase (Pseudomonas aeruginosa (strain ATCC 15692 / PAO1 / 1C / PRS 101 / LMG12228)) (UniProt Q51559); assay: Modulation of Pseudomonas aeruginosa lacZ-fused rhlA expressed in Escherichia coli DH5alpha co-expressing Ptac-rhlR assessed as C4-AHL-induced effect at 0.34 mM after 4 hrs by beta-galactosidase assay relative to control; procedure, shortened: as §3
[12] = target: T2, Acyl-homoserine-lactone synthase (Pseudomonas aeruginosa (strain ATCC 15692 / PAO1 / 1C / PRS 101 / LMG12228)); assay: Modulation of Pseudomonas aeruginosa lacZ-fused lasI expressed in Escherichia coli DH5alpha co-expressing pBAD-lasR assessed as 3-oxo-C12-AHL-induced effect at 0.52 mM after 3 hrs by beta-galactosidase assay relative to control; procedure, shortened: as §2
[13] = target: T2, Acyl-homoserine-lactone synthase (Pseudomonas aeruginosa (strain ATCC 15692 / PAO1 / 1C / PRS 101 / LMG12228)); assay: Modulation of Pseudomonas aeruginosa lacZ-fused lasI expressed in Escherichia coli DH5alpha co-expressing pBAD-lasR assessed as 3-oxo-C12-AHL-induced effect at 0.69 mM after 3 hrs by beta-galactosidase assay relative to control; procedure, shortened: as §2
[14] = target: T2, Acyl-homoserine-lactone synthase (Pseudomonas aeruginosa (strain ATCC 15692 / PAO1 / 1C / PRS 101 / LMG12228)); assay: Modulation of Pseudomonas aeruginosa lacZ-fused lasI expressed in Escherichia coli DH5alpha co-expressing pBAD-lasR assessed as 3-oxo-C12-AHL-induced effect at 0.17 mM after 3 hrs by beta-galactosidase assay relative to control; procedure, shortened: as §2
[15] = target: 3-(3-hydroxydecanoyloxy)decanoate synthase (Pseudomonas aeruginosa (strain ATCC 15692 / PAO1 / 1C / PRS 101 / LMG12228)) (UniProt Q51559); assay: Modulation of Pseudomonas aeruginosa lacZ-fused rhlA expressed in Escherichia coli DH5alpha co-expressing Ptac-rhlR assessed as C4-AHL-induced effect at 0.17 mM after 4 hrs by beta-galactosidase assay relative to control; procedure, shortened: as §3
[16] = target: 3-(3-hydroxydecanoyloxy)decanoate synthase (Pseudomonas aeruginosa (strain ATCC 15692 / PAO1 / 1C / PRS 101 / LMG12228)) (UniProt Q51559); assay: Modulation of Pseudomonas aeruginosa lacZ-fused rhlA expressed in Escherichia coli DH5alpha co-expressing Ptac-rhlR assessed as C4-AHL-induced effect at 0.52 mM after 4 hrs by beta-galactosidase assay relative to control; procedure, shortened: as §3
[17] = target: 3-(3-hydroxydecanoyloxy)decanoate synthase (Pseudomonas aeruginosa (strain ATCC 15692 / PAO1 / 1C / PRS 101 / LMG12228)) (UniProt Q51559); assay: Modulation of Pseudomonas aeruginosa lacZ-fused rhlA expressed in Escherichia coli DH5alpha co-expressing Ptac-rhlR assessed as C4-AHL-induced effect at 0.69 mM after 4 hrs by beta-galactosidase assay relative to control; procedure, shortened: as §1
[18] = target: T2, Acyl-homoserine-lactone synthase (Pseudomonas aeruginosa (strain ATCC 15692 / PAO1 / 1C / PRS 101 / LMG12228)); assay: Modulation of Pseudomonas aeruginosa lacZ-fused lasI expressed in Escherichia coli DH5alpha co-expressing pBAD-lasR at 0.002 mM after 3 hrs by beta-galactosidase assay relative to control; procedure, shortened: as §2

Structure (SMILES): O=C(Cc1cccc([N+](=O)[O-])c1)N[C@H]1CCOC1=O
- IC50 [1]: 610 nM

- Activity [2]: 104%
- Activity [3]: 72%
- Activity [4]: 104%
- Activity [5]: 90%
- Activity [6]: 118%
- Activity [7]: 51%
- Activity [8]: 43%
- Activity [9]: 108%
Structure (SMILES): CCCSC[C@@H]1CCC(=O)N1

- IC50 [1]: 40 nM
Structure (SMILES): CCCCCCCCCCCC(=O)N[C@H]1CCSC1=O

- Activity [10]: 78%
- Activity [11]: 127%
- Activity [12]: 71%
- Activity [13]: 53%
- Activity [14]: 78%
- Activity [15]: 98%
- Activity [16]: 116%
- Activity [17]: 121%
Structure (SMILES): CCCCCCCCCSC[C@H]1NC(O)[C@H](O)[C@@H]1O (mixture of isomers)

- Activity [18]: 100%
Structure (SMILES): CCCCCCCCCC(=O)CC(=O)N[C@H]1CCOC1=O
